The list is not random: actives were taken first. Their share in the collection is about 3.1%.
KCNQ1 act – potentiators or activators of KCNQ1 channel, primary screen, cell-based, thallium flux, high-throughput | Potassium voltage-gated channel subfamily KQT member 1 (Homo sapiens), P51787 | 310,000 tested, 0.35% active | CHO-K1 KCNQ1, thallium flux FluxOR fluorescence; active compounds read high | AID 2648, 2010 | B-score at 10 µM;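 active = fluorescence ratio B-score, a plate-corrected score, at least three library SD, with initial intensity B-score within 5 SD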
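assay system = CHO-K1 cells stably expressing KCNQ1 | medium = assay buffer, equal DMSO in all wells | timing = 37 °C overnight plating, 90-min dark dye load, 20-min compound pretreatment | measured by = kinetic FluxOR thallium fluorescence, 10-s 1-Hz baseline, 110-s post-stimulus read | measure = fluorescence change relative to baseline, converted to B score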
KCNQ1 inh – inhibitors of human KCNQ1 channel, primary screen, cell-based, thallium flux, high-throughput; Potassium voltage-gated channel subfamily KQT member 1 (Homo sapiens), P51787; CHO-K1 KCNQ1, FluxOR thallium flux fluorescence; active compounds read high; B-score at 10 µM; 310,000 tested, 1.3% active; AID 2642, 2010;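 active = compounds whose thallium flux B-score, printed positive for inhibition, exceeds three library SD while starting fluorescence stays within three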;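 also: channel opened by potassium depolarization with thallium stimulus after 20 min compound exposure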
hERG rescue – hERG rescue from dofetilide block, primary screen, cell-based, CHO-hERG, FluxOR thallium flux, dofetilide IC70 | Voltage-gated inwardly rectifying potassium channel KCNH2 (Homo sapiens), Q12809 | dofetilide IC70 present | activation (rescue from dofetilide block), less the hit threshold, % at 10 µM | 310,000 tested, 0.51% active;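 active = activation above the mean of controls blocked by dofetilide plus 5 SD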;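 also: thallium influx through hERG after potassium depolarization seen as dye fluorescence rise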
KCNK3 inh – human KCNK3 channel inhibitors, primary screen, CHO cells, FluxOR thallium flux, B-score; Potassium channel subfamily K member 3 (Homo sapiens), O14649; FluxOR fluorescence; active compounds read low; B-score at 10 µM; 340,000 tested, 0.84% active;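 active = B-score under library mean minus 4 SD, starting fluorescence ratio at most library mean plus 5 SD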;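 also: more negative B-score means stronger inhibition of thallium flux through KCNK3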
KCNK9 block – KCNK9 potassium channel inhibitors, primary screen, HEK293 cells, thallium flux. Potassium channel subfamily K member 9 (Homo sapiens), Q9NPC2. B-score at 10 µM. FluxOR thallium flux fluorescence; active compounds read low. 310,000 tested, 1.2% active. AID 488922, 2010;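 active = ratio B-score over 3 SD below the library mean, with starting fluorescence within 5 SD of its mean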;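 also: negative B-score means less thallium flux so channel inhibition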
KCNK9 block conf – KCNK9 potassium channel inhibitors, confirmation, HEK293 cells, thallium flux, duplicate; shares compounds with KCNK9 block; FluxOR thallium flux fluorescence; inhibition, % at 10 µM; 4,900 tested, 43% active;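 active = thallium signal inhibited by more than 5 SD of the compound-free buffer control wells, on both duplicate plates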;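 also: 0% = assay buffer control wells without compound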
Kir21 sel – mouse Kir2.1 channel inhibition, confirmation, selectivity assay for KCNK9 modulator project, cell-based, HEK293, thallium flux | shares compounds with KCNK9 block | 4,900 tested, 4% active | Kir2.1 cells, FluxOR thallium flux fluorescence | inhibition, % at 10 µM;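 active = thallium signal drop more than 5 SD beyond the mean of the no-compound control wells, seen in both duplicate plates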;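 also: signal is fluorescence rise after thallium addition divided by baseline fluorescence; plate controls were assay buffer only for no effect and full block by chlorpromazine control for full effect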
HEK293 Tl ctr – thallium flux in non-induced HEK293 cells, confirmation, counter-screen for KCNK9 inhibitor project, cell-based, second counter screen, non-induced KCNK9-HEK293; 4,900 tested, 40% active; FluxOR thallium flux; shares compounds with KCNK9 block; inhibition, % at 10 µM;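 active = thallium signal drop beyond 5 SD of the untreated control mean, on both duplicate plates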;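 also: plate controls were buffer only IC0 wells for no effect and SID17386958 at its maximal inhibitory level for full effect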
Active calls of the source: *; i = inactive; x = no result given.

SMILES	KCNQ1 act	KCNQ1 inh	hERG rescue	KCNK3 inh	KCNK9 block	KCNK9 block conf	Kir21 sel	HEK293 Tl ctr
CSCCNC(=O)c1cccc(Cl)c1	i	i	-7.0	i	i	x	x	x
Cc1cc(S(=O)(=O)N2CCN=C2c2ccccc2)c(C)cc1Cl	i	i	-14.6	i	i	x	x	x
Cn1c2ccccc2c(=O)c2ccc(-c3ccc4c(c3)OCO4)cc21	i	i	-17.1	i	-8.9*	64.5%*	i	i
Cc1cn(CC(=O)NCCCN2CCCC2=O)c(=O)[nH]c1=O	x	x	x	i	x	x	x	x
CCn1cc(Br)c(C(=O)Nc2cccc(Cl)c2)n1	i	i	-5.9	i	-12.2*	63.0%*	i	33.0%*
CC(=O)c1ccc(NC(=O)c2sc3nc(N4CCOCC4)c4c(c3c2N)CCCC4)cc1	i	i	-7.1	i	i	x	x	x
CCN(CC)S(=O)(=O)c1cnccc1N1CCN(c2cccc(Cl)c2)CC1	i	i	-0.9	i	-9.85*	35.5%*	i	27.0%*
Cc1ccc(-c2n[nH]c(=S)c3ccccc23)cc1S(=O)(=O)NCC1CCCO1 (stereo not given)	i	i	-6.9	i	i	x	x	x
CC(C)OC(=O)C(C#N)c1nc2ccccc2nc1N1CCCC1 (stereo not given)	i	i	-5.1	i	i	x	x	x
O=C(CSc1ccc(-c2ccc(Cl)cc2)nn1)N1CCCc2ccccc21	i	i	-15.4	i	i	i	i	i
COc1cccc(C(=O)CC(=O)C(=O)Nc2cc(OC)ccc2OC)c1	i	i	-4.8	i	i	x	x	x
CCCN(CCC)C(=O)Cn1c(=O)c2ccccc2n2c(=S)sc(-c3ccccc3C)c12	i	i	-1.4	i	i	i	i	i
O=C(c1ccccc1Sc1ccccc1[N+](=O)[O-])N1CCCCC1	i	i	4.3	i	i	i	i	i
C=CCn1c(=O)n(C(=O)OCC)c2cc(Br)ccc21	i	i	-6.5	i	i	x	x	x
CC(C)[C@H](NS(=O)(=O)c1ccccc1)C(=O)OCC(=O)Nc1cccc(S(N)(=O)=O)c1	x	x	x	i	x	x	x	x
O=C1CCN(CCc2ccccc2)CCN1CCSc1ccc(Br)cc1	i	i	-22.4	i	i	i	i	i
COC(=O)c1ccccc1NC(=S)NC(=O)c1ccc2c(c1)OCO2	i	i	-8.5	i	i	x	x	x
Cc1cc2nc3c(=O)n(CCc4ccccc4)c(=O)[nH]c3nc2cc1N	i	i	-12.1	i	i	x	x	x
Cc1ccc(CNc2nc(-c3cccs3)nc3ccccc23)cc1	i	i	-17.5	i	-8.84*	35.5%*	i	30.0%*
CC/C(=N\NC(=S)Nc1cccc(C)c1)c1ccccc1	12*	i	6.9*	i	i	i	i	i
Cn1cccc1/C=N/N1CCN(Cc2ccccc2)CC1	i	i	-2.9	i	i	x	x	x
CC1=C(c2ccccc2)C(O)(c2ccccc2)C(C)C1=O (stereo not given)	x	x	x	i	x	x	x	x
